Source: the EternaBench riboswitch data

Test system: MS2 coat protein
Assay: apparent Kd, MS2 coat protein; higher = weaker binding; RNA-MaP array; FMN 200 µM where present
Outline: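 Designs were transcribed by stalled E. coli RNA polymerase on Illumina sequencing-chip clusters. They were titrated with SNAP-549-labelled MS2 coat protein from 0.7 or 1.5 nM, doubling to 3 µM, without and then with constant ligand. Buffer: 100 mM Tris-HCl pH 7.5, 80 mM KCl, 4 mM MgCl2, BSA, DTT, yeast tRNA, Tween-20. Green signal was normalised to red-channel RNA signal and control-cluster median Fmax. Apparent Kd is the median of filtered per-cluster binding-curve fits.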

[1] = designed as: OFF switch for flavin mononucleotide, no ligand
[2] = ligand present: flavin mononucleotide, designed as: OFF switch for flavin mononucleotide
[3] = designed as: ON switch for flavin mononucleotide, no ligand
[4] = ligand present: flavin mononucleotide, designed as: ON switch for flavin mononucleotide

Sequence	apparent Kd [1]	apparent Kd [2]	apparent Kd [3]	apparent Kd [4]
AUAGCAACAUGAGGAUCACCCAUGUAGGAUAUCGCUAUUGUAAUCAUGAAACAUGAUUACAAUAGCGAGAAGGACAUAUGCUAU	6.51 nM	9.75 nM	–	–
AUAGGAUUGCGAGGAUAUUAGCGCGGGCCUUCAGACUUACGAAAUGACAUGAGGAUCACCCAUGUUAAGAAGGCGCAUCAAAUG	6.58 nM	58.3 nM	–	–
AUAUACGUUGAGGAUAUGCGAAUAAGUAUAGUUGCAGAAGGCGACACAUGAGGAUCACCCAUGUUCAUGGACAC	28.2 nM	44.6 nM	–	–
AUAUAGAUGGUCAGGAUAUGCUAGUGGUAACAGUAGCAGAAGGGACAUGAGGAUCACCCAUGUAGAUACUGCUC	18 nM	32.2 nM	–	–
AUAUAUAUAUCAGGAUAUGGACAGGCCUGUUCGUAUUAAGACAGUAACAUGAGGAUCACCCAUGUCCAGAAGGGAUAUAUAUAU	83.9 nM	50 nM	–	–
AUAUCUCUGUAAGGAUAUAGAUGGUGUACGCCUCCGACAUGAGGAUCACCCAUGUUAUAUUUUGUCUAGAAGGUACAGUGUCGG	–	–	389 nM	222 nM
AUAUCUUACCAAGGAUAUUUAAGAUUUGUGUAGACAUGAGGAUCACCCAUGUGGCCUUAGUCACGGGAGAAGGUGGUUUGAUAU	–	–	878 nM	493 nM
AUAUUAAGUGUGAGGAUAUGCUGGUCCUUGGAUCAGCAGAAGGCACAUGAGGAUCACCCAUGUAAUAUAUUUAU	90.4 nM	349 nM	–	–
AUCAAUCGUGUAGGAUAUGCGUGGCGAAGCUAUGCAGAAGGACAUGAGGAUCACCCAUGUCUUUCUGUCUGUGUACAGACAGGA	20.4 nM	71.5 nM	–	–
AUCAGCGCGUCAGGAUAUACGUCACUGCGUCAGCAGUGUGGUAAGAUCACAUGAGGAUCACCCAUGUAGAAGGGACGAGCUGAU	12.8 nM	307 nM	–	–
AUCAGCUCGUCAGGAUAUACGUCACUGCGUCACCAGUGUGGUAAGAUCACAUGAGGAUCACCCAUGUAGAAGGGACGAGCUGAU	15.4 nM	287 nM	–	–
AUCAGCUCGUCAGGAUAUACGUCACUGCGUCAGCAGCGUGGUAAGAUCACAUGAGGAUCACCCAUGUAGAAGGGACGAGCUGAU	25.7 nM	336 nM	–	–
AUCAGCUCGUCAGGAUAUACGUCACUGCGUCAGCAGGGUGGUAAGAUCACAUGAGGAUCACCCAUGUAGAAGGGACGAGCUGAU	23 nM	404 nM	–	–
AUCAGCUCGUCAGGAUAUACGUCACUGCGUCAGCAGUGUAAUAAAAUAACAUGAGGAUCACCCAUGUAGAAGGGACGAGCUGAU	6.36 nM	6.75 nM	–	–
AUCAGCUCGUCAGGAUAUACGUCACUGCGUCAGCAGUGUGGUAAGAUCACAUGAGGAUCACCCAUGUAGAAGGGACGAGCUGAG	14.1 nM	284 nM	–	–
AUCAGCUCGUCAGGAUAUACGUCACUGCGUCAGCAGUGUGGUAAGAUCACAUGAGGAUCACCCAUGUAGAAGGGACGAUCUGAU	12.8 nM	309 nM	–	–
AUCAGCUCGUCAGGAUAUACGUCACUGCGUCAGCAGUGUGGUCAGAUCACAUGAGGAUCACCCAUGUAGAAGGGACGAGCUGAU	28.6 nM	549 nM	–	–
AUCAGCUCGUCAGGAUAUACGUCACUGCGUGAGCAGUGUGGUAAGAUCACAUGAGGAUCACCCAUGUAGAAGGGACGAGCUGAU	13.6 nM	271 nM	–	–
AUCAGCUUGACAGGAUAUGCAUGUCAACGAAAGUUGACAAUCUUAAUAACAUGAGGAUCACCCAUGUAGAAGGGUCGAGCUGAU	17.4 nM	19.9 nM	–	–
AUCAGUCCGUAGAAGGGUGACAUGAGGAUCACCCAUGUGCCGUGUGCAUUUAUGCCUCCACGGCCACAGGAUAUACGGAGUCGA	–	–	89 nM	22.6 nM
AUCAUCUUAUCAGGAUAUGCGUGUCGACGAAAGUAGACAAUCUUGAUAACAUGAGGAUCACCCAUGUAGAAGGGAUGAGAUGAU	46.6 nM	40.2 nM	–	–
AUCAUGAGAGGAUAUACAUGAGGAUCACCCAUGUGGUAAACACCAUGAGCUCAAUUACGUAGAAGGCUCAUUUG	26.4 nM	45.6 nM	–	–
AUCAUGUAAGGAUAUCUUACAUGUGACUUCGGUCACUGUUCAGAGAAGGUACAUGAGGAUCACCCAUGUAGAAC	18.8 nM	28.4 nM	–	–
AUCAUGUGAGGAUAUGUGAUCAACCUUCUGUAUAGAUGAUUACAGAAGGCACAUGAGGAUCACCCAUGUAGAUC	70.9 nM	79 nM	–	–
AUCAUUCGUGUAGGAUAUGCGUGGCGAAGCUAUGCAGAAGGACAUGAGGAUCACCCAUGUCUUUCUCGAGCUGUAGCUCGAGGA	21.3 nM	92.2 nM	–	–
AUCCGCUCGUCAGGAUAUACGUCACUGCGUCAGCAGUGUGGUAAGAUCACAUGAGGAUCACCCAUGUAGAAGGGACGAGCUGAU	13.6 nM	276 nM	–	–
AUCCUACAUGAGGAUCACCCAUGUCAGGAUAUCCAAGAAAUGUGGCCGUAUCGGCCACGGAGAAGGGACGGGUG	40 nM	60.8 nM	–	–
AUCGUGAGUAAGGAUAUCACGCGACCCUUUCGGUGAGAAGGUGCCACAUGAGGAUCACCCAUGUGGGUCGUCGC	15.6 nM	15.9 nM	–	–

Sequence	apparent Kd [1]	apparent Kd [2]	apparent Kd [3]	apparent Kd [4]
AUCUCACAUGAGGAUCACCCAUGUUAGGAUAUUGUUUCUUGAUGAUUACAUCAAGCGAUAAGAAGGGACAGACU	25.6 nM	27.4 nM	–	–
AUCUGGUCCUUACGCCCACAUGAGGAUCACCCAUGUCAGGCACAGGAUAUCCCGGGAGCUUUGGUGGAGAAGGGUGCCCUUGGG	55.6 nM	100 nM	–	–
AUCUUGUAAGGAUAUCGUGCAAGUUUCAAAAGAGGCUUGUGCGAGAAGGUACAUGAGGAUCACCCAUGUAGGUU	26.2 nM	71.2 nM	–	–
AUGAGGGAAGUAGGAUAUGAUCAAGACAUGAGGAUCACCCAUGUAAUGAGGGUGUGUGUCUUUGUUCAGAAGGACUUGUAUCAA	60.4 nM	60.4 nM	–	–
AUGAGUAAAGCAGGAUAUCUAUUGUCUCUGUAACAUGAGGAUCACCCAUGUAGAGAAGGGCUUAGUCAUUCUCUUCGGAGUUGU	17.4 nM	16.6 nM	–	–
AUGAUUAUAUUAUACAUGAGGAUCACCCAUGUUAUAAGUCAUGAGGAUAUGGUAUUGUAGUUAUUCCAGAAGGCAUUUAACUUA	–	–	7.02 nM	5.79 nM
AUGCAACAUGAGGAUCACCCAUGUGAGGAUAUCGUAUAAUACUGUUGAAAGAGUUAGACGAGAAGGCACACCGU	28.2 nM	54 nM	–	–
AUGCCGGGCCGAGGAUAUAAGUCUAGGACAUGAGGAUCACCCAUGUAUGUCUUAGAAGGCGGCCCGGCAAGCCUGUUACAGGCA	–	–	27.7 nM	6.6 nM
AUGCUAGUGUGAGGAUAUUAACAUGAGGAUCACCCAUGUUGGAAGAUCAUGACGAUCACGCAUGAUAAGAAGGUACAUUAGCAU	40.8 nM	94.9 nM	–	–
AUGCUAGUGUGAGGAUAUUAACAUGAGGAUCACCCAUGUUGGAAGUACACGACAUGAGGUACAUUUAAGAAGGUACAUUAGCAU	145 nM	161 nM	–	–
AUGCUUAUCGAAGGAUAUGGUUACAUGAGGAUCACCCAUGUUAUGCUUGGUUACUUGUUUAGUUUCCAGAAGGUCGAUUAGUUA	46.9 nM	174 nM	–	–
AUGCUUCACACAGGAUAUACAUGAGGAUCACCCAUGUGUCCUAAGUAGCUGACACGAGCUACGCGGUAGAAGGGUGUGAAGCAU	21.6 nM	154 nM	–	–
AUGCUUUUUGUAGGAUAUACAUUUUGUACGUAUGUAGAAGGACAUGAGGAUCACCCAUGUAAAUAAAUAUUAAAUAUCAUACUU	54.6 nM	39.6 nM	–	–
AUGGAUAUCACAGGAUAUGCCAUGGAUACCAUGGCAGAAGGGUGAUCCAUCCUAUGUAAAUACAUGAGGAUCACCCAUGUGUCC	–	–	16.1 nM	13.7 nM
AUGGCGUGAGGAUAUGCGCAGGUUAACAUGAGGAUCACCCAUGUGGGCAUUGGUUUUCACGCAGAAGGUACGUUAA	14.5 nM	15.2 nM	–	–
AUGGUACAUGAGGAUCACCCAUGUCAGGAUAUCGGCUUUAACGUGAAAAGAGUGUUAGCGAGAAGGGACUGCUC	23.6 nM	28.7 nM	–	–
AUGGUACAUGAGGAUCACCCAUGUUAGGAUAUCGCGUGUUCUAAAACUAAGAGAUACACGAGAAGGGACGACAU	90.2 nM	67.7 nM	–	–
AUGUACCUAGGAUAUACAUGAGGAUCACCCAUGUAGCUUCACGUGGUAGGAUCCUUUGGUAGAAGGAGGAUCUU	37.3 nM	68.2 nM	–	–
AUGUUAUAUGAAGGAUAUACUUAACAUGAGGAUCACCCAUGUGGUGUUGUGAGUGAGUGAGUUUAGUAGAAGGUCAAUUCUUUU	256 nM	263 nM	–	–
AUGUUAUUGGAAGGAUAUAGUUUACUAUUCUAACAUGAGGAUCACCCAUGUAACCUUAUGUGUAUCUAGAAGGUCCAUAACUUA	54.6 nM	62.3 nM	–	–
AUGUUUCAUGUAGGAUAUGCAUACUGUUAGUAUGCAGAAGGACAUGAGGAUCACCCAUGUAUAUUAUCAUUACAUAUCAUACAU	60.4 nM	492 nM	–	–
AUUAAAACAUAGGAUAUCGAAUUUAUCAUUUAACGAGAAGGAUGAACAUGAGGAUCACCCAUGUGGUAUCAUGG	361 nM	207 nM	–	–
AUUAACUACAUAGGAUAUUGAUACAUGAGGAUCACCCAUGUCACGUAUUUAUAUUAAACAUUUGACAAGAAGGAUGUGGUUACA	–	–	17.2 nM	7.01 nM
AUUACAAUUUUAUACAUGAGGAUCACCCAUGUUAUAAGUCAUGAGGAUAUGGUAUUGUAGUUAUUCCAGAAGGCAUUUAGCUAA	–	–	8.75 nM	7.64 nM
AUUACCAGAGGAUAUGCGAGGGUGUACCUCCCACAGCGAACACAUGAGGAUCACCCAUGUAGAAGGCUGAACAU	38.9 nM	33 nM	–	–
AUUAUACAUGAGGAUCACCCAUGUAAUUAAUCUAGUAAGAUCUAGGAUAUCAGCUCGAAUAGAGCUGAGAAGGAGAUCACAUGU	–	–	53.6 nM	20.7 nM
AUUAUACAUGAGGAUCACCCAUGUAAUUAAUUAAUUAAGAUCUAGGAUAUCAGCUCGUUUAGAGCUGAGAAGGAGAUCACAUGU	–	–	30.1 nM	18.8 nM
